Measurements from different studies.
Compare with care: the assays were run in different laboratories.
CHRM1: Muscarinic acetylcholine receptor M1 (CHRM1, Homo sapiens, UniProt P11229)
ALDH2: Aldehyde dehydrogenase, mitochondrial (ALDH2, Homo sapiens, UniProt P05091)
HDAC11: Histone deacetylase 11 (HDAC11, Homo sapiens, UniProt Q96DB2)
CYP1A2: Cytochrome P450 1A2 (CYP1A2, Homo sapiens, UniProt P05177)
CYP3A4: Cytochrome P450 3A4 (CYP3A4, Homo sapiens, UniProt P08684)

`CC(C)C[C@H](NC(=O)[C@@H](NC(=O)N[C@@H](Cc1ccccc1)C(=O)O)[C@@H]1CCN=C(N)N1)C(=O)N[C@H](C=O)Cc1ccccc1` has an IC50 of 0.00777 µM (Chymase (CMA1, Homo sapiens, UniProt P23946); enzyme activity, inhibitor).
`O=C(CCNC(=O)CNC(=O)CC(c1ccccc1)(c1ccccc1)c1ccccc1)NC[C@@H]1CCCN(Cc2cccnc2F)C1` gave an IC50 of over 30 µM (CHRM1; ligand displacement, radioligand; cell membranes).
`CCCN(CCC)S(=O)(=O)c1ccc(C(=O)O)cc1` has an IC50 of 1000 µM (Taste receptor type 2 member 14 (TAS2R14, Homo sapiens, UniProt Q9NYV8, S265A); inositol phosphate, antagonist, TR-FRET).
With `CNC(=O)[C@H](Cc1c[nH]c2ccccc12)NC(=O)[C@@H](CC(=O)NO)CC(C)C` the IC50 was 0.000129 µM (Collagenase 3 (MMP13, Homo sapiens, UniProt P45452); enzyme activity, inhibitor).
`O=C1Nc2ccccc2/C1=C\c1cc(F)c(O)c(F)c1` has an IC50 of 0.9 µM (ALDH2; enzyme activity, inhibitor, fluorescence).
For `COc1ccc(N(Cc2csc(-c3ccc(Br)cc3)n2)C(=O)CCCCCC(=O)NO)cc1`, the IC50 was over 10 µM (HDAC11; enzyme activity, inhibitor).
`Cc1ccc(OCC(=O)N[C@@H](Cc2c[nH]c3ccccc23)C(=O)OC(C)C)cc1` has an IC50 of over 50 µM (CYP1A2; enzyme activity, inhibitor; human, liver microsomes; 30 min).
The IC50 of `CC(C)(C)S(=O)(=O)c1cc2c(Nc3ccc4scnc4c3)ncnc2cc1OCCOP(=O)(O)O` is reported as 49 µM (CYP3A4; enzyme activity, inhibitor; human, liver microsomes; 5 min, pH 7.4, testosterone probe).
For `CC(C)N(CCC(=O)c1ccc2ccccc2c1)Cc1ccccc1`, the IC50 was under 10 µM (ALDH2; enzyme activity, inhibitor, fluorescence).
`Cc1cc2c(cc1C)N[C@H](c1ccccc1)[C@@H](O)C(=O)N2` gave an IC50 of 0.804 µM (Tyrosine-protein kinase JAK1 (JAK1, Homo sapiens, UniProt P23458); enzyme activity, inhibitor, ELISA).
The IC50 of `OC[C@H]1O[C@@H](Oc2ccc(O)c3cccc(O)c23)[C@H](O)[C@@H](O)[C@@H]1O` is reported as under 10 µM (ALDH2; enzyme activity, inhibitor, fluorescence).
With `CCc1oc2cc(F)c(F)cc2c1C(=O)c1cc(Br)c(O)c(Br)c1` the IC50 was 7.34 µM (Solute carrier organic anion transporter family member 1B1 (SLCO1B1, Homo sapiens, UniProt Q9Y6L6); transporter uptake, inhibitor, radiometric; oocytes).
`CN(C)C(=O)c1cc2cnc(Nc3ccc(-c4ccc5c(=O)cc(N6CCOCC6)oc5c4)cc3)nc2n1C1CCCC1` has an IC50 of over 100 µM (CYP1A2; enzyme activity, inhibitor, fluorescence; pH 8).
The IC50 of `COc1ccc(N(Cc2csc(-c3ccc(C)cc3)n2)C(=O)CCCCCC(=O)NO)cc1` is reported as over 10 µM (HDAC11; enzyme activity, inhibitor).
For `O=C(CCNC(=O)CNC(=O)CC(c1ccccc1)(c1ccccc1)c1ccccc1)NC[C@@H]1CCCN(Cc2ccc(F)nc2)C1`, the IC50 was over 30 µM (CHRM1; ligand displacement, radioligand; cell membranes).
The IC50 of `O=C(O)c1cc(-c2ccc(-n3ccnn3)cc2)c2ccc(-c3ccc(C(F)(F)F)cc3)cc2c1` is reported as 7.07 µM (CYP3A4; enzyme activity, inhibitor).
For `Cc1cccc2c1NC(=O)/C2=C/c1cc(Cl)c(O)c(Cl)c1`, the IC50 was 12.7 µM (ALDH2; enzyme activity, inhibitor, fluorescence).
`OCc1ccc(-c2nn(Cc3ccccc3)c3ccccc23)o1` has an IC50 of 0.9 µM (CYP1A2; enzyme activity, inhibitor; human, liver microsomes).
